Drawing on ChEMBL document CHEMBL1128234, “Isothiocyanate-substituted benzyl ether opioid receptor ligands derived from 6 beta-naltrexol” (J Med Chem, 1995), this text covers Control and IC50 for four compounds.

The target of assay [1] is Kappa-type opioid receptor (Cavia porcellus) (UniProt P41144). The assay is described as follows: Irreversible binding affinity at Opioid receptor kappa 1 was evaluated as % of control specific binding remaining protected at concentration of 30 (nM) using [3H]U-69593 radioligand. Put shortly: (§1)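 Diluted guinea pig brain homogenate is exposed to ligand for 60 min at 25 °C; protected samples are first preincubated 15 min at 37 °C with 1 naloxone. Washed samples are diluted in ice-cold Tris pH 7.4, spun at 10000g for 15 min at 4 °C, then resuspended and incubated 15 min at 37 °C, twice. Read-out is standard radioligand binding, expressed as % of recovery-sample specific binding. Test ligands run in triplicate; reference averaged over three assays.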

Assay [2] has as its target Kappa-type opioid receptor (Cavia porcellus, UniProt P41144). The assay is described as follows: Inhibitory concentration against Opioid receptor kappa 1 using [3H]- U-69,593 radioligand. A digest of the protocol: (§2)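 Guinea pig brain (minus cerebellum) homogenate in 0.05 M Tris pH 7.4, diluted 1:60 (0.8-1.5 mg protein/ml). Ligand tested in duplicate at nine concentrations; 60 min at 25 °C. Nonspecific binding defined with naloxone. Filtration, ice-cold buffer rinse, scintillation counting.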

The target in assay [3] is Mu-type opioid receptor (Cavia porcellus, UniProt P97266). The assay is described as follows: Inhibitory concentration was determined against Opioid receptor mu 1 using [3H]- DAMGO radioligand. A digest of the protocol:
as §2

Assay [4] deals with Kappa-type opioid receptor (Cavia porcellus) (UniProt P41144). The experiment in a line: Irreversible binding affinity at Opioid receptor kappa 1 was evaluated as % of control specific binding remaining unwashed at concentration of 30 (nM) using [3H]U-69593 radioligand. A digest of the protocol:
as §1

Assay [5] has the same target. The assay is described as follows: Irreversible binding affinity at Opioid receptor kappa 1 was evaluated as % of control specific binding remaining washed at concentration of 20 (nM) using [3H]U-69593 radioligand. Put shortly: as §1
For assay [6] the target is unchanged. The experiment in a line: Irreversible binding affinity at Opioid receptor kappa 1 was evaluated as % of control specific binding remaining unwashed at concentration of 20 (nM) using [3H]U-69593 radioligand. A digest of the protocol:
as §1

For assay [7] the target is unchanged. The assay is described as follows: Irreversible binding affinity at Opioid receptor kappa 1 was evaluated as % of control specific binding remaining protected at concentration of 20 (nM) using [3H]U-69593 radioligand. A digest of the protocol: as §1
For assay [8] the target is unchanged. The assay is described as follows: Irreversible binding affinity at Opioid receptor kappa 1 was evaluated as % of control specific binding remaining washed at concentration of 30 (nM) using [3H]U-69593 radioligand. A digest of the protocol:
as §1

For assay [9], the target named is Opioid receptors; mu/kappa/delta. The assay is described as follows: Inhibitory concentration was determined against Opioid receptors using [3H]- bremazocine radioligand. It is filed as protein assay, Cavia porcellus. A digest of the protocol: as §2
For assay [10], the target named is Kappa-type opioid receptor (Cavia porcellus) (UniProt P41144). The experiment in a line: Irreversible binding affinity at Opioid receptor kappa 1 was evaluated as % of control specific binding remaining protected at concentration of 150 (nM) using [3H]U-69593 radioligand. Put shortly: as §1
Assay [11] has the same target. The assay is described as follows: Irreversible binding affinity at Opioid receptor kappa 1 was evaluated as % of control specific binding remaining washed at concentration of 150 (nM) using [3H]U-69593 radioligand. Put shortly:
as §1

The target in assay [12] is Mu-type opioid receptor (Cavia porcellus) (UniProt P97266). The experiment in a line: Irreversible binding affinity at mu-receptor was evaluated as % of control specific binding remaining washed at concentration of 80 (nM) using [3H]DAMGO radioligand. A digest of the protocol:
(§3)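 Guinea pig brain homogenate (less cerebellum) in 0.05 M Trizma pH 7.4, diluted 1:60. It was incubated with ligand 60 min at 25 °C, then diluted in ice-cold buffer and centrifuged 10000g. Washed samples were resuspended in buffer, incubated 15 min at 37 °C and recentrifuged. Binding used 1.0 nM [3H]DAMGO for 60 min at 25 °C, with filtration and counting. Nonspecific binding was set with 10 µM naloxone. Triplicates; % specific binding was taken relative to recovery controls.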

For assay [13] the target is unchanged. The assay is described as follows: Irreversible binding affinity at mu-receptor was evaluated as % of control specific binding remaining unwashed at concentration of 80 (nM) using [3H]DAMGO radioligand. Put shortly: as §3
The target in assay [14] is Kappa-type opioid receptor (Cavia porcellus) (UniProt P41144). The experiment in a line: Irreversible binding affinity at Opioid receptor kappa 1 was evaluated as % of control specific binding remaining unwashed at concentration of 50 (nM) using [3H]U-69593 radioligand. A digest of the protocol:
as §1

Assay [15] has the same target. The assay is described as follows: Irreversible binding affinity at Opioid receptor kappa 1 was evaluated as % of control specific binding remaining washed at concentration of 50 (nM) using [3H]U-69593 radioligand. A digest of the protocol: as §1
Assay [16] has the same target. The experiment in a line: Irreversible binding affinity at Opioid receptor kappa 1 was evaluated as % of control specific binding remaining protected at concentration of 50 (nM) using [3H]U-69593 radioligand. Put shortly:
as §1

By IC50 is commonly meant the concentration at which inhibition is half-maximal.

Sequence of Mu-type opioid receptor (P97266 whole entry): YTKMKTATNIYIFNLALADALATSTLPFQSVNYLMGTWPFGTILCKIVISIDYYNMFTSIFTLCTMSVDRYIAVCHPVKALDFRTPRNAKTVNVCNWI
Sequence of Kappa-type opioid receptor (P41144 whole entry): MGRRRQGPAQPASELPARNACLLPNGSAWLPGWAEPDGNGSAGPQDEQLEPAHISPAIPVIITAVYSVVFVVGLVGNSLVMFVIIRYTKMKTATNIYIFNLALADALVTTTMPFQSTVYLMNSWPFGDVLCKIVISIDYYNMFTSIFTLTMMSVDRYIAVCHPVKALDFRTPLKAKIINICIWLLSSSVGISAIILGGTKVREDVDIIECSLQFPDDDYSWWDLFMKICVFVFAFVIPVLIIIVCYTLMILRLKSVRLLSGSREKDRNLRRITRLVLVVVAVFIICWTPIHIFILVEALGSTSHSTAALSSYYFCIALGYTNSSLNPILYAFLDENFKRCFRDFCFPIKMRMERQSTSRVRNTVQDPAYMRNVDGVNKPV
Sequence of Kappa-type opioid receptor (Cavia porcellus) (P41144 whole entry): as above
Sequence of Mu-type opioid receptor (Cavia porcellus) (P97266 whole entry): as the sequence (P97266 whole entry) above

`Oc1ccc2c3c1O[C@H]1[C@H](OCc4cccc(CN=C=S)c4)CC[C@@]4(O)C(C2)N(CC2CC2)CCC314` (some centres undefined): the Control is 73% in assay [1]; 22% in assay [4]; 68% in [5]; 56% in assay [6]; 94% in assay [7]; 58% in assay [8]. Moreover, the IC50 in assay [2] worked out at 6 nM; in [3], 19 nM; in assay [9], 24 nM.
Regarding `Oc1ccc2c3c1O[C@H]1[C@H](OCc4ccccc4CN=C=S)CC[C@@]4(O)C(C2)N(CC2CC2)CCC314` (some centres undefined), the 50% inhibitory concentration (IC50) in [2] worked out at 43 nM; in assay [3] it was 20 nM; in assay [9], 69 nM. The Control in assay [10] turned out to be 45%; in assay [11] it was 35%.
In the case of `Oc1ccc2c3c1O[C@H]1[C@H](OCc4cccc(N=C=S)c4)CC[C@@]4(O)C(C2)N(CC2CC2)CCC314` (some centres undefined), the IC50 came out at 17 nM in [2], 27 nM in assay [3] and 27 nM in assay [9]. Further, the Control worked out at 14% in assay [12]; 4% in assay [13]; 12% in assay [14]; 25% in [15]; 25% in assay [16].
Take `Oc1ccc2c3c1O[C@H]1[C@@H](O)CC[C@@]4(O)[C@@H](C2)N(CC2CC2)CC[C@]314`: the IC50 in assay [2] is 2.6 nM; in [3], 1.1 nM.
